Data: ChEMBL document CHEMBL1158186, “Design, synthesis, and bioactivity of putative tubulin ligands with adamantane core” (Bioorg Med Chem Lett, 2008)
Activity calls are given as the source filed them. The rule behind the calls is not given here.

Assays:
[1] = system: A549; assay: Cytotoxicity against human A549 cells; type: functional, cell-based
[2] = species on record: Bos taurus; assay: Induction of bovine tubulin polymerization relative to taxol; set-up: concentration or dose not given beside the values
[3] = species on record: Bos taurus; assay: Induction of bovine tubulin aggregation by electron microscopy using uranyl acetate staining
Outline: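 Tubulin purified from bovine brain was incubated with compound. Samples were negatively stained with uranyl acetate and examined by electron microscopy for aggregates.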

[4] = species on record: Bos taurus; assay: Induction of bovine tubulin aggregation by SDS-PAGE
Outline: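 Sedimentation assay using tubulin purified from bovine brain, incubated with compound. Pellets were resolved by SDS–PAGE. Pelleted tubulin was expressed relative to the amount pelleted after incubation with taxol, set as 100%. DMSO served as the negative control.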

[5] = system: A549; assay: Cytotoxicity against human A549 cells assessed as formation of shortened aggregates of mirotube bundles at 5 uM by immuno-fluorescent microscopy; type: functional, cell-based
Outline: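 A549 cells were treated with compound at the concentration given in the line, then fixed with polyformaldehyde. Microtubules were stained with primary mouse anti-α-tubulin and a secondary Alexa 488-labelled rabbit anti-mouse antibody. Cells were examined by immunofluorescence microscopy for microtubule bundles and shortened aggregates.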

Activity [2] [%] | Activity [3] | Activity [4] | Structure (SMILES) | IC50 [1] [µM] | Activity [5]
27.1 | Active | Active | CC(C)(C)OC(=O)N[C@@H](c1ccccc1)[C@@H](O)C(=O)OC12CC3CC(C1)CC(C(=O)OC1COC1)(C3)C2 | 2.5 | 
57.1 | Active | Active | O=C(N[C@@H](c1ccccc1)[C@@H](O)C(=O)OC12CC3CC(CC(C3)C1)C2)c1ccccc1 | 5.6 | 
25.3 |  | Active | CC(C)(C)OC(=O)N[C@@H](c1ccccc1)[C@@H](O)C(=O)O[C@H]1C[C@H]2C[C@@H](C1)C[C@@H](C(=O)OC1COC1)C2 | 3.8 | 

The remaining lines, values behind:

Structure (SMILES) | Activity [2] [%] | Activity [3] | Activity [4] | IC50 [1] [µM] | Activity [5]
COc1cc2c(c(OC)c1OC)-c1ccc(OC)c(=O)cc1[C@@H](NC(=O)CCCCCC(=O)OC1C3CC4CC1CC(OC(=O)[C@H](O)[C@@H](NC(=O)OC(C)(C)C)c1ccccc1)(C4)C3)CC2 (mixture of isomers) |  |  |  | 0.0006 | Active
CC(=O)O[C@H]1C(=O)[C@@]2(C)[C@H]([C@H](OC(=O)c3ccccc3)[C@]3(O)C[C@H](OC(=O)[C@H](O)[C@@H](NC(=O)c4ccccc4)c4ccccc4)C(C)=C1C3(C)C)[C@]1(OC(C)=O)CO[C@@H]1C[C@@H]2O [PACLITAXEL] |  |  |  | 0.002 | 
O=C(CCNC(=O)c1ccccc1)OC12CC3CC(CC(C3)C1)C2 | 32.9 |  | Active |  | 
O=C(N[C@@H](c1ccccc1)[C@@H](O)C(=O)OC12CC3CC(C1)C(OC(=O)c1ccccc1)C(C3)C2)c1ccccc1 (mixture of isomers) | 32.3 | Active | Active | 9.5 | 
